Active and inactive are the calls of the source. The calls are words filed in the database; no cut-off is given here.
Assays:
HT-29 = assay: Antiproliferative activity against human HT-29 cells after 48 hrs; format: functional, cell-based; conditions: HT-29, 48 h
Method in brief: (§1)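 TCA fixation, sulforhodamine B stain, absorbance 585 nm minus day-of-treatment background plate; inhibition vs DMSO control; at least triplicate; IC50 accepted if within-experiment variability under 10%.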

M21 = assay: Antiproliferative activity against human M21 cells after 48 hrs; format: functional, cell-based; conditions: M21, 48 h; method in brief: as §1
MCF7 = assay: Antiproliferative activity against human MCF7 cells after 48 hrs; format: functional, cell-based; conditions: MCF7, 48 h; method in brief: as §1
[1] = molecular target: Tubulin beta (Homo sapiens) (UniProt P68371+Q9H4B7+Q13509+P04350+Q3ZCM7+P07437+Q13885+Q9BVA1+Q9BUF5+A6NNZ2); assay: inhibition of beta tubulin acylation in human M21 cells assessed as beta-tubulin band migration by Western blotting; format: cell-based
Method in brief: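 Floating plus adherent cells pooled, lysed in Laemmli buffer, 10% SDS-PAGE, nitrocellulose; blocked in TBS pH 7.4 with 5% milk/0.1% Tween 20, probed with monoclonal anti-β-tubulin 1:500 then peroxidase anti-mouse 1:2500.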

Structure (SMILES)	IC50 (HT-29) [µM]	IC50 (M21) [µM]	IC50 (MCF7) [µM]	Activity [1]
CCNC(=O)Nc1cccc(CCCCCO)c1	> 100	> 100	> 100	–
CCNC(=O)Nc1cccc(CCCCCOC)c1	> 100	> 100	> 100	–
C=CC(=O)Nc1cccc(CCCCC(C)=O)c1	29	33	99	–
COCCCCCc1cccc(NC(=O)NCCCCl)c1	56	51	50	–
CC(=O)CCCCc1cccc(NC(=O)CCCl)c1	> 100	> 100	> 100	–
O=C(CCCl)Nc1cccc(CCCCCO)c1	> 100	> 100	> 100	–
O=C(NCCCCl)Nc1cccc(CCCCCO)c1	19	35	> 100	–
O=C(CCCl)Nc1ccc(I)cc1	18	20	26	inactive
CCCCCc1cccc(NC(=O)CCCCl)c1	> 100	> 100	> 100	–
CC(C)(C)c1ccc(CNC(=O)NCCCCl)cc1	19	11	17	–
CC(C)(C)c1ccc(NC(=O)CCCl)cc1	88	74	49	–
CCCCCc1cccc(NC(=O)NC(=O)CCl)c1	8.4	3.5	8.3	inactive
O=C(NCCCCl)Nc1ccc(I)cc1	90	> 100	> 100	–
CC(C)(C)c1ccc(NC(=O)NCCCCl)cc1	28	35	49	–
CC(C)(C)c1ccc(CNC(=O)CCCCl)cc1	72	69	92	–
O=C(CCl)NC(=O)Nc1cccc(CCCCCO)c1	10	4.6	5.7	inactive
C=CC(=O)Nc1ccc(I)cc1	15	11	17	inactive
COCCCCCc1cccc(NC(=O)NC(=O)CCl)c1	10	4.2	6.1	inactive
CC(C)(C)c1ccc(CNC(=O)CCCl)cc1	87	> 100	67	–
CCCCCc1cccc(NC(=O)NCC)c1	16	36	67	–
C=CC(=O)Nc1ccc(C(C)(C)C)cc1	24	22	29	inactive
C=CC(=O)Nc1cccc(CCCCCOC)c1	40	48	> 100	–
CC(C)(C)c1ccc(NC(=O)CCCCl)cc1	> 100	> 100	> 100	–

Structure (SMILES)	IC50 (HT-29) [µM]	IC50 (M21) [µM]	IC50 (MCF7) [µM]	Activity [1]
C=CC(=O)Nc1cccc(CCCCC)c1	31	27	49	–
CCNC(=O)Nc1cccc(CCCCC(C)=O)c1	40	> 100	> 100	–
CCCCCc1cccc(NC(=O)CCl)c1	12	1.4	5.7	inactive
CC(C)(C)c1ccc(NC(=O)CCl)cc1	15	5.4	5.4	inactive
CC(C)(C)c1ccc(CNC(=O)CCl)cc1	18	16	23	inactive
O=C(CCl)Nc1ccc(I)cc1	9.7	5.1	6.2	inactive
COCCCCCc1cccc(NC(=O)CCCl)c1	> 100	> 100	> 100	–
CCNC(=O)NCc1ccc(C(C)(C)C)cc1	> 100	> 100	> 100	–
COCCCCCc1cccc(NC(=O)CCl)c1	13	6.9	12	inactive
O=C(CCCCl)Nc1ccc(I)cc1	> 100	> 100	> 100	–
COCCCCCc1cccc(NC(=O)CCCCl)c1	> 100	> 100	> 100	–
C=CC(=O)NCc1ccc(C(C)(C)C)cc1	> 100	72	> 100	–
CC(C)(C)c1ccc(CNC(=O)NC(=O)CCl)cc1	7.1	2.4	2.8	inactive
CCNC(=O)Nc1ccc(I)cc1	> 100	> 100	> 100	–
CCCCCc1cccc(NC(=O)NCCCCl)c1	28	24	26	–
CCCCCc1cccc(NC(=O)CCCl)c1	46	54	54	–
C=CC(=O)Nc1cccc(CCCCCO)c1	> 100	98	> 100	–
CC(C)(C)c1ccc(NC(=O)NC(=O)CCl)cc1	6.5	1.4	2	–
O=C(CCl)NC(=O)Nc1ccc(I)cc1	11	8.1	4.9	–
CC(=O)CCCCc1cccc(NC(=O)CCCCl)c1	> 100	> 100	> 100	–
O=C(CCCCl)Nc1cccc(CCCCCO)c1	> 100	> 100	> 100	–
CC(=O)CCCCc1cccc(NC(=O)NCCCCl)c1	41	36	71	–

Source: ChEMBL document CHEMBL1177866, “Synthesis, antiproliferative activity evaluation and structure-activity relationships of novel aromatic urea and amide analogues of N-phenyl-N'-(2-chloroethyl)ureas” (Eur J Med Chem, 2010)
